The values that follow come from ChEMBL document CHEMBL2176869, “Discovery of TAK-875: A Potent, Selective, and Orally Bioavailable GPR40 Agonist” (ACS Med Chem Lett, 2010).

As usually defined, the Ki is the dissociation constant of the complex between target and ligand, obtained from inhibition or displacement. By EC50 is commonly meant the concentration at which the effect is half-maximal. What is called Cmax is the maximum level reached in the sampled fluid or tissue. In general, bioavailability refers to the share of a dose that reaches the circulation, judged against a reference dose that is usually intravenous. Low values mean little systemic uptake, high ones much systemic uptake. In general, AUC(0-t) refers to exposure summed from dosing to a finite time, without extrapolation to infinity. A high value points to high exposure. In general, Tmax refers to the time at which the peak concentration occurs. What is called clearance is a measure of how efficiently the substance is removed, as volume per time. A low value points to inefficient removal.

Active and inactive are the calls of the source. No cut-off for these calls is given here.

Series [1] has as its target Free fatty acid receptor 1 (Rattus norvegicus, UniProt Q8K3T4). As to the kind of experiment: Displacement of 3-[4-({2',6'-dimethyl-6-[(4-[3H])phenylmethoxy]biphenyl-3-yl}methoxy)phenyl]propanoic acid from rat GPR40 expressed in CHO membranes after 90 mins by liquid scintillation counting in presence of 0.2 % BSA. The format is cell membranes, Membrane.
In series [2] the target is T1, Free fatty acid receptor 1 (Homo sapiens, UniProt O14842). Put plainly: Displacement of 3-[4-({2',6'-dimethyl-6-[(4-[3H])phenylmethoxy]biphenyl-3-yl}methoxy)phenyl]propanoic acid from human GPR40 expressed in CHO membranes after 90 mins by liquid scintillation counting in presence of 0.2 % BSA. The class given is cell membranes.
Series [3] deals with T1, Free fatty acid receptor 1. As to the kind of experiment: Agonist activity at human GPR40 expressed in CHO cells assessed as calcium influx by FLIPR assay in presence of 0.1 % BSA. The format is functional, cell-based.
Series [4] in a line: Cmax in fasted dog at 1 mg/kg, po. The format is ADME, organism-based, Canis lupus familiaris. Set-up: dose 1 mg/kg, route oral. The note with it: in vivo. Put shortly:
(§1)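 Dogs given 0.5 mg/kg iv or 1 mg/kg po, with plasma PK parameters derived. Cmax and AUC are reported as anhydrous-compound equivalents. Means of n = 4 dogs.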

The test system of series [5] is Rattus norvegicus. As to the kind of experiment: Antidiabetic activity in po dosed Wistar fatty rat assessed as reduction in blood glucose excursion at administered 1 hr prior glucose challenge as single dose by OGTT. The class given is functional. The note with it: read-out: MED. Put shortly:
(§2)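 Female Wistar fatty rats got a single oral dose of 0.3–3 mg/kg 1 h before a 1 g/kg oral glucose challenge (OGTT). Plasma glucose and insulin were followed over time. Read-outs were incremental AUC0–120 min for glucose and AUCpre–30 min for insulin. Means ± SD, n = 6; compared with vehicle control by one-tailed Williams' test.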

The subject of series [6] is Rattus norvegicus. As to the kind of experiment: Antidiabetic activity in po dosed Wistar fatty rat assessed as augmentation of insulin secretion at administered 1 hr prior glucose challenge as single dose by OGTT. The class given is functional. The note with it: read-out: MED. The procedure, abridged:
as §2

Series [7] has as its system Rattus norvegicus. Put plainly: Antidiabetic activity in Wistar fatty rat assessed as reduction in blood glucose excursion at 0.3 to 3 mg/kg, po administered 1 hr prior glucose challenge as single dose by OGTT. The class given is functional, organism-based. The procedure, abridged: as §2
A short description of series [8]: Oral bioavailability in fasted dog at 1 mg/kg. The class given is ADME, organism-based, Canis lupus familiaris. The note with it: in vivo. Put shortly: as §1
The nature of series [9]: AUC (0 to 24 hrs) in fasted dog at 1 mg/kg, po. The format is ADME, organism-based, Canis lupus familiaris. Set-up: time < 24 hr, dose 1 mg/kg, route oral. The note with it: plasma. The procedure, abridged: as §1
Series [10] is described as follows: Terminal half life in fasted dog at 1 mg/kg, po. The class given is ADME, organism-based, Canis lupus familiaris. Also noted: dose 1 mg/kg, route oral. The note with it: in vivo, read-out: t1/2lambda (converted). Put shortly: as §1
Series [11] is described as follows: Tmax in fasted dog at 1 mg/kg, po. The class given is ADME, organism-based, Canis lupus familiaris. Also noted: dose 1 mg/kg, route oral. The note with it: in vivo. The procedure, abridged:
as §1

Series [12] can be described thus: Terminal half life in fasted dog at 0.5 mg/kg, iv. The format is ADME, organism-based, Canis lupus familiaris. Also noted: dose 0.5 mg/kg, route intravenous. The note with it: in vivo, read-out: t1/2lambda (converted). The procedure, abridged:
as §1

A short description of series [13]: Clearance in fasted dog at 0.5 mg/kg, iv. The class given is ADME, organism-based, Canis lupus familiaris. Also noted: dose 0.5 mg/kg, route intravenous. The note with it: in vivo. The procedure, abridged: as §1
Series [14] is described as follows: Volume of distribution at steady state in fasted dog at 0.5 mg/kg, iv. The class given is ADME, organism-based, Canis lupus familiaris. Also noted: dose 0.5 mg/kg, route intravenous. The note with it: in vivo, read-out: Vdss. The procedure, abridged: as §1
Series [15] is described as follows: AUC (0 to 24 hrs) in fasted Crl:CD(SD) rat at 3 mg/kg, po. Also noted: time < 24 hr, dose 3 mg/kg, route oral. The note with it: plasma. The format is ADME, organism-based. Put shortly:
(§3)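 Rats dosed at 1 mg/kg iv or 3 mg/kg po, with plasma sampling for PK parameters. Cmax and AUC are expressed as anhydrous-compound equivalents. Values are means of n = 3 rats.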

Series [16] is described as follows: Oral bioavailability in fasted Crl:CD(SD) rat at 3 mg/kg. The format is ADME, organism-based. The note with it: in vivo. The procedure, abridged: as §3
Series [17] can be described thus: Cmax in fasted Crl:CD(SD) rat at 3 mg/kg, po. Also noted: dose 3 mg/kg, route oral. The note with it: in vivo. The format is ADME, organism-based. Put shortly:
as §3

The nature of series [18]: Tmax in fasted Crl:CD(SD) rat at 3 mg/kg, po. The format is ADME, organism-based. Also noted: dose 3 mg/kg, route oral. The note with it: in vivo. Put shortly:
as §3

Series [19] is described as follows: Terminal half life in fasted Crl:CD(SD) rat at 1 mg/kg, iv. The class given is ADME, organism-based. Also noted: dose 1 mg/kg, route intravenous. The note with it: in vivo, read-out: t1/2lambda (converted). Put shortly: as §3
The nature of series [20]: Terminal half life in fasted Crl:CD(SD) rat at 3 mg/kg, po. The format is ADME, organism-based. Set-up: dose 3 mg/kg, route oral. The note with it: in vivo, read-out: t1/2lambda (converted). The procedure, abridged:
as §3

Series [21] can be described thus: Volume of distribution at steady state in fasted Crl:CD(SD) rat at 1 mg/kg, iv. The class given is ADME, organism-based. Set-up: dose 1 mg/kg, route intravenous. The note with it: in vivo, read-out: Vdss. Put shortly: as §3
Series [22] concerns the target T2, Free fatty acid receptor 4 (Homo sapiens, UniProt Q5NUL3).
T2 sequence (Q5NUL3 whole entry): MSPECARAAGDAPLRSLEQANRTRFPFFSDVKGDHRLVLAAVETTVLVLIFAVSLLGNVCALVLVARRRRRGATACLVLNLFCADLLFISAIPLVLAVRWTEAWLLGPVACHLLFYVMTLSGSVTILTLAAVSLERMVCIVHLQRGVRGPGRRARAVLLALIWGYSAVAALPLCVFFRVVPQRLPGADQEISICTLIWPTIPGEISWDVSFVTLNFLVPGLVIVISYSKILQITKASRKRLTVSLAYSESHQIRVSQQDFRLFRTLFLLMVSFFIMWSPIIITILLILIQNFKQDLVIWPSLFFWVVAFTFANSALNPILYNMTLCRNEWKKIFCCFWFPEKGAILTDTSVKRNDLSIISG
Put plainly: Agonist activity at human GPR120 expressed in CHO cells assessed as calcium influx after 30 mins by FLIPR assay. The class given is functional, cell-based.

Series [23] is described as follows: Clearance in fasted Crl:CD(SD) rat at 1 mg/kg, iv. The note with it: in vivo. The class given is ADME, organism-based. Set-up: dose 1 mg/kg, route intravenous. The procedure, abridged:
as §3

Series [24] deals with T3, Free fatty acid receptor 2 (Homo sapiens, UniProt O15552).
T3 sequence (O15552 whole entry): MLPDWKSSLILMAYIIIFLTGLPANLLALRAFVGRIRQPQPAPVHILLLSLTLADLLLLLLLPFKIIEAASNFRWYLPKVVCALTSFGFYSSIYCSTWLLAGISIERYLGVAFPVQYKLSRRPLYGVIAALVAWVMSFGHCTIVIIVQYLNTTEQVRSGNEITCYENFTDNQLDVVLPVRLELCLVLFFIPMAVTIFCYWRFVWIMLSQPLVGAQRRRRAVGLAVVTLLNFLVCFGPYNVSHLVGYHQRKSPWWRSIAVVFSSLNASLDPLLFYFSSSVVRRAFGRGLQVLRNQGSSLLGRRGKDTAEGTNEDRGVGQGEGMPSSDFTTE
As to the kind of experiment: Agonist activity at human GPR43 expressed in 293 cells assessed as cAMP accumulation after 30 mins by Alphascreen method. The format is functional, cell-based, HEK293. (In general: Cyclic AMP is a second messenger, typically raised through Gs and lowered through Gi signalling.)

Series [25] has as its target T4, Free fatty acid receptor 3 (Homo sapiens, UniProt O14843).
T4 sequence (O14843 whole entry): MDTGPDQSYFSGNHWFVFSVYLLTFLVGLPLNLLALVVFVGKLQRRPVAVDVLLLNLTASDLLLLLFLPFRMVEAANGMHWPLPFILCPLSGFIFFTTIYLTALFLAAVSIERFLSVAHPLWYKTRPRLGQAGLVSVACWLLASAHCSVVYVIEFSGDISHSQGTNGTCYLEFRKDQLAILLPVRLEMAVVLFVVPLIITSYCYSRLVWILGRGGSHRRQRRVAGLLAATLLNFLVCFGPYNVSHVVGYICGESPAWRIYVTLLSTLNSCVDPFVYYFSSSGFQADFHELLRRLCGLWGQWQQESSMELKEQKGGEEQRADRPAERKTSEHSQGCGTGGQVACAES
As to the kind of experiment: Agonist activity at human GPR41 expressed in 293 cells assessed as cAMP accumulation after 30 mins by Alphascreen method. The format is functional, cell-based, HEK293.

The subject of series [26] is Rattus norvegicus. Put plainly: Antidiabetic activity in Wistar fatty rat assessed as augmentation of insulin secretion at 0.3 to 3 mg/kg, po administered 1 hr prior glucose challenge as single dose by OGTT.

T1 sequence (O14842 whole entry): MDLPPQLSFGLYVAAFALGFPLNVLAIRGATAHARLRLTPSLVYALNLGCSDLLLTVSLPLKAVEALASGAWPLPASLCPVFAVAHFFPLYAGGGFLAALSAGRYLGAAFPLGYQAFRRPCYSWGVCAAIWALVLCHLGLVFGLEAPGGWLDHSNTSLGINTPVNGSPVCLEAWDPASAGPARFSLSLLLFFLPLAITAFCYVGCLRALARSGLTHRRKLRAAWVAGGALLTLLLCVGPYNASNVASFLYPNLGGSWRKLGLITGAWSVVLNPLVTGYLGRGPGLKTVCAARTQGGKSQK
Free fatty acid receptor 1 (Rattus norvegicus, UniProt Q8K3T4), sequence (Q8K3T4 whole entry): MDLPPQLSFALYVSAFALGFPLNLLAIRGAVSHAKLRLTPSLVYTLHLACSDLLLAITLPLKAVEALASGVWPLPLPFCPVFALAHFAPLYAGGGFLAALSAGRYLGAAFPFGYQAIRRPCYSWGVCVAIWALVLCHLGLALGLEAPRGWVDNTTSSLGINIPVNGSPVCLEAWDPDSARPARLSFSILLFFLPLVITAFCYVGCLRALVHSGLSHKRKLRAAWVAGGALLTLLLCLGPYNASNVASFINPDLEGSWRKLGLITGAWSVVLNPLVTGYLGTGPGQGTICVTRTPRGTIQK

Turning to `Cc1cccc(C)c1-c1cccc(COc2ccc3c(c2)CCC3CC(=O)O)c1` (centres undefined), the Ki in [1] amounted to 0.52 µM; in series [2], 0.21 µM. Further, the EC50 in series [3] is 0.028 µM.

For the compound `Cc1cccc(C)c1-c1cccc(COc2ccc3c(c2)CCCCC3CC(=O)O)c1` (centres undefined), the figures for the Ki in series [1] and in series [2] were above 10 µM and 2.4 µM, respectively. Also, the EC50 in [3] came to 0.54 µM.

Turning to `Cc1cccc(C)c1-c1cccc(COc2ccc3c(c2)CCCC3CC(=O)O)c1` (centres undefined), the Ki in [1] worked out at 3.7 µM; in series [2], 0.059 µM. Besides, the EC50 in [3] is 0.023 µM.

With `Cc1cc(OCCCS(C)(=O)=O)cc(C)c1-c1cccc(COc2ccc3c(c2)OC[C@H]3CC(=O)O)c1.O`, the Cmax in [4] was determined as 3290 ng/mL; in series [17], 5770 ng/mL. Further, the minimal effective dose in the series on Rattus norvegicus [5] and in the series with Rattus norvegicus [6] was 1 mg/kg each time. Besides, the result in the series on Rattus norvegicus [7] and with Rattus norvegicus [26] was Active. The values for the bioavailability in series [8] and in series [16] were 92.4% and 76%, respectively. In addition, the AUC(0-t) at 24 h in series [9] was found to be 29400 ng·h/mL; in [15] it was 65000 ng·h/mL. Further, the half-life was 7.5 h in [10], 5.9 h in [12], 4.7 h in series [19] and 4.1 h in series [20]. Besides, the figures for the time to peak (Tmax) in series [11] and in series [18] were 2 h and 1 h, respectively. In addition, the clearance in [13] was 0.496 mL/min/kg; in series [23] it was 0.569 mL/min/kg. Besides, the Vd was found to be 0.225 L/kg in series [14] and 0.208 L/kg in series [21]. Besides, the EC50 in series [22], in [24] and in series [25] was above 10 µM each time. Besides, in series [1], the Ki came to 0.14 µM.

`Cc1cccc(C)c1-c1cccc(COc2ccc3c(CC(=O)O)coc3c2)c1`: the inhibition constant Ki in series [1] and in [2] was above 10 µM throughout. The EC50 in series [3] amounted to 1.7 µM.

Take `Cc1cccc(C)c1-c1cccc(COc2ccc3c(c2)OCC3CC(=O)O)c1` (centres undefined): the Ki worked out at 1.1 µM in series [1] and 0.17 µM in series [2]. Moreover, the EC50 in series [3] worked out at 0.022 µM.

`Cc1cccc(C)c1-c1cccc(COc2ccc(CCC(=O)O)c(F)c2)c1`: in series [1], the Ki came to 0.054 µM.

Take `Cc1cc(OCCCS(C)(=O)=O)cc(C)c1-c1cccc(COc2ccc3c(c2)OC[C@@H]3CC(=O)O)c1`: in series [1], the Ki came to 1.6 µM.

Regarding `Cc1cccc(C)c1-c1cccc(COc2ccc3c(c2)OCCC(C(=O)O)C3)c1` (centres undefined), the Ki is above 10 µM in series [1] and 0.27 µM in series [2]. In addition, in series [3], the EC50 came to 0.049 µM.
